In ChEMBL document CHEMBL4689842, “EUbOPEN Chemogenomics Library wave 1” (2021):

Test system: HEK-293T
Experiment: Multiplex assay against HEK293T;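 as to Population Tubulin-Different-Phenotype (%): share of the cells with healthy nuclei that show this phenotype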
Format: toxicity, cell-based
Details: human
Outline: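 With compound added, live cells were imaged on a CQ1 microscope at 37°C and 5% CO2; staining with Hoechst33342, BioTracker Green Microtubule Cytoskeleton Dye, MitoTracker Red and Annexin V Alexa Fluor 680 had been done at seeding. The CellPathfinder machine-learning gating scheme split cells into Hoechst high-intensity objects or normal cells, normal cells into healthy, pyknosed or fragmented nuclei, and pyknosed cells into mitotic or apoptotic. The tubulin, mitochondrial-mass and membrane-permeability phenotypes are per cents of healthy-nucleus cells.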

[1] = 12 h, 1 µM, compound concentration 1 uM, replicate 1
[2] = 12 h, 1 µM, compound concentration 1 uM, replicate 2
[3] = 12 h, 10 µM, compound concentration 10 uM, replicate 1
[4] = 12 h, 10 µM, compound concentration 10 uM, replicate 2
[5] = 24 h, 1 µM, compound concentration 1 uM, replicate 1
[6] = 24 h, 1 µM, compound concentration 1 uM, replicate 2
[7] = 24 h, 10 µM, compound concentration 10 uM, replicate 1
[8] = 24 h, 10 µM, compound concentration 10 uM, replicate 2

## CCN(CC)CCCCNc1ncc2cc(-c3cc(OC)cc(OC)c3)c(NC(=O)NC(C)(C)C)nc2n1 [PD-173074]
[1]
  Population Apoptotic (%): 8%
  Population Fragmented Nuclei (%): 79%
  Population Healthy Nuclei (%): 8%
  Population Hoechst High Intensity Objects (%): 69%
  Population Membrane Permeable-Phenotype (%): 15%
  Population Mitochondria Different-Phenotype (%): 31%
  Population Mitotic Cells (%): 91%
  Population Normal (%): 30%
  Population Pyknosed Nuclei (%): 11%
  Population Tubulin-Different-Phenotype (%): 42%
  Total Cell Count: 685
[2]
  Population Apoptotic (%): 6%
  Population Fragmented Nuclei (%): 80%
  Population Healthy Nuclei (%): 1%
  Population Hoechst High Intensity Objects (%): 80%
  Population Membrane Permeable-Phenotype (%): 66%
  Population Mitochondria Different-Phenotype (%): 0%
  Population Mitotic Cells (%): 93%
  Population Normal (%): 19%
  Population Pyknosed Nuclei (%): 17%
  Population Tubulin-Different-Phenotype (%): 66%
  Total Cell Count: 917
[3]
  Population Fragmented Nuclei (%): 29%
  Population Healthy Nuclei (%): 52%
  Population Hoechst High Intensity Objects (%): 48%
  Population Membrane Permeable-Phenotype (%): 26%
  Population Mitochondria Different-Phenotype (%): 6%
  Population Normal (%): 51%
  Population Pyknosed Nuclei (%): 17%
  Population Tubulin-Different-Phenotype (%): 33%
  Total Cell Count: 693
[4]
  Population Apoptotic (%): 28%
  Population Fragmented Nuclei (%): 7%
  Population Healthy Nuclei (%): 85%
  Population Hoechst High Intensity Objects (%): 42%
  Population Membrane Permeable-Phenotype (%): 22%
  Population Mitochondria Different-Phenotype (%): 24%
  Population Mitotic Cells (%): 71%
  Population Normal (%): 57%
  Population Pyknosed Nuclei (%): 7%
  Population Tubulin-Different-Phenotype (%): 71%
  Total Cell Count: 1213
[5]
  Population Apoptotic (%): 32%
  Population Fragmented Nuclei (%): 84%
  Population Healthy Nuclei (%): 6%
  Population Hoechst High Intensity Objects (%): 55%
  Population Membrane Permeable-Phenotype (%): 36%
  Population Mitochondria Different-Phenotype (%): 15%
  Population Mitotic Cells (%): 68%
  Population Normal (%): 44%
  Population Pyknosed Nuclei (%): 8%
  Population Tubulin-Different-Phenotype (%): 26%
  Total Cell Count: 629
[6]
  Population Apoptotic (%): 0%
  Population Fragmented Nuclei (%): 91%
  Population Healthy Nuclei (%): 1%
  Population Hoechst High Intensity Objects (%): 60%
  Population Membrane Permeable-Phenotype (%): 0%
  Population Mitochondria Different-Phenotype (%): 20%
  Population Mitotic Cells (%): 100%
  Population Normal (%): 39%
  Population Pyknosed Nuclei (%): 6%
  Population Tubulin-Different-Phenotype (%): 60%
  Total Cell Count: 891
[7]
  Population Apoptotic (%): 28%
  Population Fragmented Nuclei (%): 17%
  Population Healthy Nuclei (%): 71%
  Population Hoechst High Intensity Objects (%): 36%
  Population Membrane Permeable-Phenotype (%): 25%
  Population Mitochondria Different-Phenotype (%): 9%
  Population Mitotic Cells (%): 71%
  Population Normal (%): 63%
  Population Pyknosed Nuclei (%): 11%
  Population Tubulin-Different-Phenotype (%): 50%
  Total Cell Count: 733
[8]
  Population Apoptotic (%): 15%
  Population Fragmented Nuclei (%): 16%
  Population Healthy Nuclei (%): 80%
  Population Hoechst High Intensity Objects (%): 27%
  Population Membrane Permeable-Phenotype (%): 20%
  Population Mitochondria Different-Phenotype (%): 6%
  Population Mitotic Cells (%): 85%
  Population Normal (%): 72%
  Population Pyknosed Nuclei (%): 2%
  Population Tubulin-Different-Phenotype (%): 58%
  Total Cell Count: 1994
